From ChEMBL document CHEMBL1781935, “Amberlite-IRA-402 (OH) ion exchange resin mediated synthesis of indolizines, pyrrolo [1,2-a] quinolines and isoquinolines: antibacterial and antifungal evaluation of the products” (2011)
In brackets after ≈: the same amount, converted by molar mass.

Experiments:
[1] = test system: Pseudomonas aeruginosa; assay: Antibacterial activity against Pseudomonas aeruginosa ATCC 27853; assay type: functional
Method in brief: (§1)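 MIC by broth and agar dilution. Broth: 0.1 ml suspension (2 × 10^6 cfu/ml) in Mueller-Hinton broth with test drug at 1–1000 µg/ml, 37 °C overnight. Agar: serial drug dilutions in Mueller-Hinton agar, spot-inoculated with 2 × 10^6 cfu/spot, 37 °C for 24 h. MIC was the lowest concentration with no visible growth. Antibiotic controls were included.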

[2] = test system: Klebsiella pneumoniae; assay: Antibacterial activity against Klebsiella pneumoniae isolate J/1/4; assay type: functional; method in brief: as §1
[3] = test system: Staphylococcus aureus; assay: Antibacterial activity against Staphylococcus aureus ATCC 25923; assay type: functional; method in brief: as §1
[4] = test system: Micrococcus luteus; assay: Antibacterial activity against Micrococcus luteus AGD1; assay type: functional; method in brief: as §1
[5] = test system: Vibrio cholerae; assay: Antibacterial activity against Vibrio cholerae isolate 7201; assay type: functional
[6] = test system: Vibrio parahaemolyticus; assay: Antibacterial activity against Vibrio parahaemolyticus isolate 72016; assay type: functional; method in brief: as §1
[7] = test system: Salmonella typhimurium; assay: Antibacterial activity against Salmonella Typhimurium isolate 11; assay type: functional, Salmonella enterica subsp. enterica serovar Typhimurium; method in brief: as §1
[8] = test system: Shigella dysenteriae; assay: Antibacterial activity against Shigella dysenteriae isolate 3; assay type: functional
[9] = test system: Salmonella typhi; assay: Antibacterial activity against Salmonella typhi DIRW; assay type: functional, Salmonella enterica subsp. enterica serovar Typhi
[10] = test system: Enterococcus faecalis; assay: Antibacterial activity against Streptococcus faecalis isolate 29212; assay type: functional; method in brief: as §1
[11] = test system: Escherichia coli; assay: Antibacterial activity against Escherichia coli ATCC 25938; assay type: functional; method in brief: as §1
[12] = test system: Shigella flexneri; assay: Antibacterial activity against Shigella flexneri DN13; assay type: functional; method in brief: as §1
[13] = test system: Bacillus subtilis; assay: Antibacterial activity against Bacillus subtilis UC564; assay type: functional; method in brief: as §1

| Compound | MIC [1] | MIC [2] | MIC [3] | MIC [4] | MIC [5] | MIC [6] | MIC ([7]; Salmonella enterica) | MIC [8] | MIC ([9]; Salmonella enterica) | MIC [10] | MIC [11] | MIC [12] | MIC [13] | MIC ([7]; Salmonella enterica subsp. enterica serovar Typhimurium) | MIC ([9]; Salmonella enterica subsp. enterica serovar Typhi) |
| --- | --- | --- | --- | --- | --- | --- | --- | --- | --- | --- | --- | --- | --- | --- | --- |
| CCOC(=O)c1c(C(=O)OCC)c2c3ccccc3ccn2c1C(=O)c1ccccc1 | 500 mg/L (≈ 1200 µM) | 128 mg/L (≈ 308 µM) | 500 mg/L (≈ 1200 µM) | > 500 mg/L | 500 mg/L (≈ 1200 µM) | 128 mg/L (≈ 308 µM) | > 500 mg/L | > 500 mg/L | 128 mg/L (≈ 308 µM) | > 500 mg/L | 128 mg/L (≈ 308 µM) | 256 mg/L (≈ 616 µM) | 256 mg/L (≈ 616 µM) |  |  |
| GENTAMICIN | 2 mg/L | 2 mg/L | 1 mg/L | 8 mg/L | 0.5 mg/L | 1 mg/L |  | 1 mg/L |  | 0.5 mg/L | 0.25 mg/L | 1 mg/L | 4 mg/L | 1 mg/L | 1 mg/L |
| CCOC(=O)c1cc2ccc3ccccc3n2c1C(=O)c1ccccc1 | > 500 mg/L | > 500 mg/L | > 500 mg/L | > 500 mg/L | > 500 mg/L | > 500 mg/L | > 500 mg/L | > 500 mg/L | > 500 mg/L | > 500 mg/L | > 500 mg/L | > 500 mg/L | > 500 mg/L |  |  |
| COC(=O)c1cc2ccc3ccccc3n2c1C(=O)c1ccccc1 | > 500 mg/L | > 500 mg/L | > 500 mg/L | > 500 mg/L | > 500 mg/L | > 500 mg/L | > 500 mg/L | > 500 mg/L | > 500 mg/L | > 500 mg/L | > 500 mg/L | > 500 mg/L | > 500 mg/L |  |  |
| CCOC(=O)c1c(C(=O)OCC)c2ccccn2c1C(=O)c1ccccc1 | > 500 mg/L | > 500 mg/L | > 500 mg/L | > 500 mg/L | > 500 mg/L | > 500 mg/L | > 500 mg/L | > 500 mg/L | > 500 mg/L | > 500 mg/L | > 500 mg/L | > 500 mg/L | > 500 mg/L |  |  |
| COC(=O)c1cc2ccccn2c1C(=O)c1ccccc1 | > 500 mg/L | > 500 mg/L | > 500 mg/L | > 500 mg/L | > 500 mg/L | > 500 mg/L | > 500 mg/L | > 500 mg/L | > 500 mg/L | > 500 mg/L | > 500 mg/L | > 500 mg/L | > 500 mg/L |  |  |
| COC(=O)c1c(C(=O)OC)c2c3ccccc3ccn2c1C(=O)c1ccccc1 | 500 mg/L (≈ 1290 µM) | 500 mg/L (≈ 1290 µM) | 256 mg/L (≈ 661 µM) | > 500 mg/L | 500 mg/L (≈ 1290 µM) | 256 mg/L (≈ 661 µM) | 256 mg/L (≈ 661 µM) | > 500 mg/L | > 500 mg/L | > 500 mg/L | 256 mg/L (≈ 661 µM) | > 500 mg/L | > 500 mg/L |  |  |
